{"source": "ChEMBL document CHEMBL1129264", "about": "“Mercaptoacyl dipeptides as orally active dual inhibitors of angiotensin-converting enzyme and neutral endopeptidase” (1996)", "key": {"Rattus norvegicus [1]": {"test_system": "Rattus norvegicus", "experiment": "Plasma ANF Concentration in the Conscious Rat at a dose of 13.5(po)mg/kg at 1 h", "format": "functional", "in_short": "(§1)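 Male Sprague-Dawley rats (275-390 g), catheterized in femoral artery and vein under ketamine (150 mg/kg)/acepromazine, tethered and recovered 24 h, studied conscious. Continuous iv rat ANF(99-126) infusion at 450 ng/kg/min for 5 h; baseline blood at 60 min, then oral dosing, sampling at 30-240 min.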"}, "[2]": {"biological_target": "T1, Angiotensin-converting enzyme (Rattus norvegicus) (UniProt P47820)", "T1 sequence (whole entry)": "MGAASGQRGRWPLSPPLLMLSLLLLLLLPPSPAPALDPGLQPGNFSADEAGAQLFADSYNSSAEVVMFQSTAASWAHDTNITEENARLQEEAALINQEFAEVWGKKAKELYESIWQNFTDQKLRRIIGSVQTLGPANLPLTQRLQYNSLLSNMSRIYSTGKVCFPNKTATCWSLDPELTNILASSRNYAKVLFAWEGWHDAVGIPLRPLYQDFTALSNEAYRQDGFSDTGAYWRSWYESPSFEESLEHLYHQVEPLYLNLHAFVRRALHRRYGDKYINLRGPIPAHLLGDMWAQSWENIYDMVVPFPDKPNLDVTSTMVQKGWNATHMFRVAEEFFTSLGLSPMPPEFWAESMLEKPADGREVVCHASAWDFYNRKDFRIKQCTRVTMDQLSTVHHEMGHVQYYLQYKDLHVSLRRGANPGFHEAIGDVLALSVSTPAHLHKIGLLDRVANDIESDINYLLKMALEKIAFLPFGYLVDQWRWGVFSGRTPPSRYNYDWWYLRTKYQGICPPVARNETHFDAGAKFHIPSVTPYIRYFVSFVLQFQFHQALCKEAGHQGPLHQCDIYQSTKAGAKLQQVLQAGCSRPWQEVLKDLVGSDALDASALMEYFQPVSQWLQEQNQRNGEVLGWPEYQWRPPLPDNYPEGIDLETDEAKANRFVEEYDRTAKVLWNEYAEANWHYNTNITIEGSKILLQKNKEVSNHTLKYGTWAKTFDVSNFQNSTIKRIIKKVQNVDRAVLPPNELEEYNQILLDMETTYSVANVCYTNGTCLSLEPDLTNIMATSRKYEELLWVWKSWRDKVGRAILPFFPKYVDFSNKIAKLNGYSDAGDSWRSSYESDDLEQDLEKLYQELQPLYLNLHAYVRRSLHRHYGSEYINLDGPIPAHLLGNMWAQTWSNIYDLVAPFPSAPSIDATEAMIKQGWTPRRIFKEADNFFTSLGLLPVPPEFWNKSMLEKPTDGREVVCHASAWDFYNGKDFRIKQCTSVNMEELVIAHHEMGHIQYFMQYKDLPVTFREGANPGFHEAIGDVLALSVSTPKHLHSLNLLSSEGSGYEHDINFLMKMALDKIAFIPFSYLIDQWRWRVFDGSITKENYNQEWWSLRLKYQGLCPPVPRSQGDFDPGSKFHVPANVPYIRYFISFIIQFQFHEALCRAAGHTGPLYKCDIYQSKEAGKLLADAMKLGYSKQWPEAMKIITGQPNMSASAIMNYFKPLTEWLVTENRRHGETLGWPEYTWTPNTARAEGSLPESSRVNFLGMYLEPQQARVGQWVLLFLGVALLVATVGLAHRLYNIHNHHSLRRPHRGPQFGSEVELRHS", "experiment": "Compound was tested for plasma inhibition of Angiotensin I converting enzyme activity in the conscious rat. Expressed as Inhibition of AI pressor response at 4 hr at a dose of 13.5 mg/kg po", "format": "organism-based", "parameters": "dose 13.5 mg/kg", "in_short": "(§2)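 Male conscious normotensive Sprague-Dawley rats (275-390 g), prepared under methohexital sodium (75 mg/kg ip) with femoral arterial and venous catheters. The next day, pressor responses to three angiotensin-I challenges (300 ng/kg iv) were recorded. Compound was then given orally and angiotensin-I challenges were repeated at set times. Percent inhibition is relative to the mean of the three baseline responses.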"}, "Rattus norvegicus [3]": {"test_system": "Rattus norvegicus", "experiment": "Plasma ANF Concentration in the Conscious Rat at a dose of 13.5(po)mg/kg at 0.5 h", "format": "functional", "in_short": "as §1"}, "Rattus norvegicus [4]": {"test_system": "Rattus norvegicus", "experiment": "Plasma ANF Concentration in the Conscious Rat at a dose of 13.5(po)mg/kg at 4 h", "format": "functional", "in_short": "as §1"}, "[5]": {"biological_target": "T1, Angiotensin-converting enzyme (Rattus norvegicus)", "experiment": "Compound was tested for plasma inhibition of Angiotensin I converting enzyme activity in the conscious rat. Expressed as Inhibition of AI pressor response at 1 hr at a dose of 13.5 mg/kg po", "format": "organism-based", "parameters": "dose 13.5 mg/kg", "in_short": "(§3)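 Male conscious normotensive Sprague-Dawley rats (275-390 g), given femoral arterial and venous catheters under methohexital sodium (75 mg/kg ip) anesthesia. Next day, pressor responses to three angiotensin-I challenges (300 ng/kg iv) recorded by direct arterial pressure. Compound then dosed orally, and AI challenge repeated at set times. Each post-dose response compared with the mean of the three baseline responses, giving % inhibition.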"}, "Rattus norvegicus [6]": {"test_system": "Rattus norvegicus", "experiment": "Plasma ANF Concentration in the Conscious Rat at a dose of 13.5(po)mg/kg at 2 h", "format": "functional", "in_short": "as §1"}, "[7]": {"biological_target": "T1, Angiotensin-converting enzyme (Rattus norvegicus)", "experiment": "Compound was tested for plasma inhibition of Angiotensin I converting enzyme activity in the conscious rat. Expressed as Inhibition of AI pressor response at 6 hr at a dose of 13.5 mg/kg po", "format": "organism-based", "parameters": "dose 13.5 mg/kg", "in_short": "as §2"}, "[8]": {"biological_target": "T1, Angiotensin-converting enzyme (Rattus norvegicus)", "experiment": "Compound was tested for plasma inhibition of Angiotensin I converting enzyme activity in the conscious rat. Expressed as Inhibition of AI pressor response at 2 hr at a dose of 13.5 mg/kg po", "format": "organism-based", "parameters": "dose 13.5 mg/kg", "in_short": "as §3"}, "[9]": {"biological_target": "T1, Angiotensin-converting enzyme (Rattus norvegicus)", "experiment": "Compound was tested for plasma inhibition of Angiotensin I converting enzyme activity in the conscious rat. Expressed as Inhibition of AI pressor response at 6 hr at a dose of 13.1 mg/kg po", "format": "organism-based", "parameters": "dose 13.1 mg/kg", "in_short": "as §2"}, "Rattus norvegicus [10]": {"test_system": "Rattus norvegicus", "experiment": "Plasma ANF Concentration in the Conscious Rat at a dose of 13.1(po)mg/kg at 4 h", "format": "functional", "in_short": "(§4)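 Male Sprague-Dawley rats (275-390 g) received femoral artery and vein catheters under ketamine (150 mg/kg)/acepromazine and recovered for 24 h, tethered, before study conscious. ratANF(99-126) was infused at 450 ng/kg/min iv for 5 h. Baseline blood was drawn at 60 min into the infusion, then compound was given po.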"}, "[11]": {"biological_target": "T1, Angiotensin-converting enzyme (Rattus norvegicus)", "experiment": "Compound was tested for plasma inhibition of Angiotensin I converting enzyme activity in the conscious rat. Expressed as Inhibition of AI pressor response at 2 hr at a dose of 13.1 mg/kg po", "format": "organism-based", "parameters": "dose 13.1 mg/kg", "in_short": "as §3"}, "[12]": {"biological_target": "T1, Angiotensin-converting enzyme (Rattus norvegicus)", "experiment": "Compound was tested for plasma inhibition of Angiotensin I converting enzyme activity in the conscious rat. Expressed as Inhibition of AI pressor response at 4 hr at a dose of 13.1 mg/kg po", "format": "organism-based", "parameters": "dose 13.1 mg/kg", "in_short": "as §2"}, "Rattus norvegicus [13]": {"test_system": "Rattus norvegicus", "experiment": "Plasma ANF Concentration in the Conscious Rat at a dose of 13.1(po)mg/kg at 2 h", "format": "functional", "in_short": "as §4"}, "[14]": {"biological_target": "T1, Angiotensin-converting enzyme (Rattus norvegicus)", "experiment": "Compound was tested for plasma inhibition of Angiotensin I converting enzyme activity in the conscious rat. Expressed as Inhibition of AI pressor response at 1 hr at a dose of 13.1 mg/kg po", "format": "organism-based", "parameters": "dose 13.1 mg/kg", "in_short": "as §3"}, "Rattus norvegicus [15]": {"test_system": "Rattus norvegicus", "experiment": "Plasma ANF Concentration in the Conscious Rat at a dose of 13.1(po)mg/kg at 1 h", "format": "functional", "in_short": "as §4"}, "Rattus norvegicus [16]": {"test_system": "Rattus norvegicus", "experiment": "Plasma ANF Concentration in the Conscious Rat at a dose of 13.1(po)mg/kg at 0.5 h", "format": "functional", "in_short": "as §4"}, "Rattus norvegicus [17]": {"test_system": "Rattus norvegicus", "experiment": "Plasma ANF Concentration in the Conscious Rat at a dose of 13.2(po)mg/kg at 1 h", "format": "functional", "in_short": "as §4"}, "[18]": {"biological_target": "T1, Angiotensin-converting enzyme (Rattus norvegicus)", "experiment": "Compound was tested for plasma inhibition of Angiotensin I converting enzyme activity in the conscious rat. Expressed as Inhibition of AI pressor response at 1 hr at a dose of 13.2 mg/kg po", "format": "organism-based", "parameters": "dose 13.2 mg/kg", "in_short": "as §3"}, "Rattus norvegicus [19]": {"test_system": "Rattus norvegicus", "experiment": "Plasma ANF Concentration in the Conscious Rat at a dose of 13.2(po)mg/kg at 0.5 h", "format": "functional", "in_short": "as §4"}, "[20]": {"biological_target": "T1, Angiotensin-converting enzyme (Rattus norvegicus)", "experiment": "Compound was tested for plasma inhibition of Angiotensin I converting enzyme activity in the conscious rat. Expressed as Inhibition of AI pressor response at 6 hr at a dose of 13.2 mg/kg po", "format": "organism-based", "parameters": "dose 13.2 mg/kg", "in_short": "as §2"}, "[21]": {"biological_target": "T1, Angiotensin-converting enzyme (Rattus norvegicus)", "experiment": "Compound was tested for plasma inhibition of Angiotensin I converting enzyme activity in the conscious rat. Expressed as Inhibition of AI pressor response at 2 hr at a dose of 13.2 mg/kg po", "format": "organism-based", "parameters": "dose 13.2 mg/kg", "in_short": "as §3"}, "Rattus norvegicus [22]": {"test_system": "Rattus norvegicus", "experiment": "Plasma ANF Concentration in the Conscious Rat at a dose of 13.2(po)mg/kg at 4 h", "format": "functional", "in_short": "as §4"}, "[23]": {"biological_target": "T1, Angiotensin-converting enzyme (Rattus norvegicus)", "experiment": "Compound was tested for plasma inhibition of Angiotensin I converting enzyme activity in the conscious rat. Expressed as Inhibition of AI pressor response at 4 hr at a dose of 13.2 mg/kg po", "format": "organism-based", "parameters": "dose 13.2 mg/kg", "in_short": "as §2"}, "Rattus norvegicus [24]": {"test_system": "Rattus norvegicus", "experiment": "Plasma ANF Concentration in the Conscious Rat at a dose of 13.2(po)mg/kg at 2 h", "format": "functional", "in_short": "as §4"}}, "data": [{"compound": "CCOC(=O)[C@H](Cc1ccc(OC(=O)COC)cc1)NC(=O)C1(NC(=O)[C@H](SC(C)=O)C(C)C)CCCC1", "values": [{"measurement": "Control", "setting": "Rattus norvegicus [1]", "result": 263, "unit": "%"}, {"measurement": "inhibition", "setting": "[2]", "result": 70, "unit": "%"}, {"measurement": "Control", "setting": "Rattus norvegicus [3]", "result": 203, "unit": "%"}, {"measurement": "Control", "setting": "Rattus norvegicus [4]", "result": 223, "unit": "%"}, {"measurement": "inhibition", "setting": "[5]", "result": 79, "unit": "%"}, {"measurement": "Control", "setting": "Rattus norvegicus [6]", "result": 252, "unit": "%"}, {"measurement": "inhibition", "setting": "[7]", "result": 61, "unit": "%"}, {"measurement": "inhibition", "setting": "[8]", "result": 79, "unit": "%"}]}, {"compound": "COc1ccc(C[C@H](NC(=O)C2(NC(=O)[C@H](SC(C)=O)C(C)C)CCCC2)C(=O)OCc2ccccc2)cc1", "values": [{"measurement": "inhibition", "setting": "[9]", "result": 64, "unit": "%"}, {"measurement": "Control", "setting": "Rattus norvegicus [10]", "result": 181, "unit": "%"}, {"measurement": "inhibition", "setting": "[11]", "result": 84, "unit": "%"}, {"measurement": "inhibition", "setting": "[12]", "result": 81, "unit": "%"}, {"measurement": "Control", "setting": "Rattus norvegicus [13]", "result": 143, "unit": "%"}, {"measurement": "inhibition", "setting": "[14]", "result": 85, "unit": "%"}, {"measurement": "Control", "setting": "Rattus norvegicus [15]", "result": 111, "unit": "%"}, {"measurement": "Control", "setting": "Rattus norvegicus [16]", "result": 107, "unit": "%"}]}, {"compound": "COc1ccc(C[C@H](NC(=O)C2(NC(=O)[C@H](SC(C)=O)C(C)C)CCCC2)C(=O)OCc2cccnc2)cc1", "values": [{"measurement": "Control", "setting": "Rattus norvegicus [17]", "result": 267, "unit": "%"}, {"measurement": "inhibition", "setting": "[18]", "result": 99, "unit": "%"}, {"measurement": "Control", "setting": "Rattus norvegicus [19]", "result": 223, "unit": "%"}, {"measurement": "inhibition", "setting": "[20]", "result": 63, "unit": "%"}, {"measurement": "inhibition", "setting": "[21]", "result": 97, "unit": "%"}, {"measurement": "Control", "setting": "Rattus norvegicus [22]", "result": 332, "unit": "%"}, {"measurement": "inhibition", "setting": "[23]", "result": 87, "unit": "%"}, {"measurement": "Control", "setting": "Rattus norvegicus [24]", "result": 260, "unit": "%"}]}]}
